Source: PubChem BioAssay (several laboratories)
The list is not random: actives were taken first. Their share in the collection is about 1.8%.
Beta2AR agonist: human beta-2 adrenergic receptor agonism by FAP; actives 0.43% (n = 340,000); P07550; AID 504454; Am2.2-beta2AR cells, FAP receptor internalization, flow cytometry; response, % (concentration not given with the values);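 active means response above a set limit, near 3 SD of response in nonfluorescent compounds, cut at about 42% in these data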
Target sequence (P07550 whole entry, looked up): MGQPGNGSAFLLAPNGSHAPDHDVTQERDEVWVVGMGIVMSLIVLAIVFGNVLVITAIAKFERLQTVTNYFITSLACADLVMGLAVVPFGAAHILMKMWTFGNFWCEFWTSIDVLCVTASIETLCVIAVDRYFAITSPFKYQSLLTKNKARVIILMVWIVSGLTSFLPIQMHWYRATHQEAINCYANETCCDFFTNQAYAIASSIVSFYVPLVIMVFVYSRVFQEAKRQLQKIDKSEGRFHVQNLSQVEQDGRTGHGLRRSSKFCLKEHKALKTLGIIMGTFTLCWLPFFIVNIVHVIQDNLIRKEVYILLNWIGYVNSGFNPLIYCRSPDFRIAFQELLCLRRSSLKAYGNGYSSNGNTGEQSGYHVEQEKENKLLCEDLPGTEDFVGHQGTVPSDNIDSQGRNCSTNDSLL
APJ ag: activates the human apelin receptor APJ | P35414 | actives 0.11% (n = 330,000) | activation, % at 20 µM | CHO-K1 APJ PathHunter beta-arrestin, luminescence; 0% DMSO wells, 100% apelin | AID 2520;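 active means activation more than six SD over the plate average, tested at 20 µM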;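 further: 0% = DMSO alone and 100% = apelin-13 at 10 nM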
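Incubation: overnight seeding, 90 min compound at 25 °C, 1 h detection; test system: PathHunter CHO-K1 APJ (AGTRL-1) beta-arrestin reporter cells; amount: 1000 cells/well; doses: one dose, 20 µM compound, 1% DMSO; measured by: beta-gal luminescence; measure: agonist-driven arrestin binding to APJ; benchmarks: negative DMSO alone, positive Apelin-13 at 10 nM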
CXCR6 inh: blocks human CXCR6 beta-arrestin recruitment; inhibition, % at 20 µM; actives 0.36% (n = 360,000); O00574; CHO-K1 PathHunter CXCR6 beta-arrestin, luminescence; in the data active means inhibition above about 34%, passing the limit was not always enough;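 further: antagonist mode with CXCL16 agonist at 10 nM final; 0% = 10 nM CXCL16 with DMSO and 100% = unstimulated wells without agonist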
EBI2 antag: antagonists of human EBI2 receptor | AID 651636 | EBI2 beta-arrestin recruitment, luminescence, 7a,25-OHC stimulated | inhibition, % at 5 µM | actives 0.81% (n = 360,000); in the data active means inhibition above about 38%;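 further: enzyme fragment complementation signal reports receptor beta-arrestin coupling in cells; 0% = agonist plus DMSO wells and 100% = wells without agonist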
APJ antagonist: antagonists of human APJ apelin receptor | AID 2521 | CHO-K1 APJ beta-arrestin complementation, luminescence | actives 0.32% (n = 330,000) | inhibition, % at 20 µM | P35414;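 active means inhibition above about 40% at 20 µM, limit read from the data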;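 further: cells challenged with 10 nM apelin-13 agonist together with compound; plate controls were apelin-13 plus DMSO wells for no effect and DMSO wells lacking apelin-13 for full effect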
CCR6 antag: CCR6 (human) receptor antagonism; actives 0.49% (n = 340,000); AID 493098; CHO-K1 CCR6 PathHunter beta-arrestin, luminescence, CCL20-stimulated; inhibition, % at 20 µM;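 active means compounds whose inhibition of the agonist-driven luminescence signal at 20 µM reaches about 50%, limit read from the data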;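 further: cells stimulated with CCL20 at 14 nM final; plate controls were DMSO with CCL20 for no effect and DMSO without agonist for full effect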
EBI2 antag conf: EBI2 (human) antagonism, single concentration confirmation; shares compounds with EBI2 antag; EBI2 beta-arrestin luminescence, 7a,25-OHC antagonism; inhibition, % at 5 µM; actives 29% (n = 2,400); AID 651997;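 active means inhibition of at least 50%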
EBI2 ag: activates EBI2, counter-screen for EBI2 antagonists; shares compounds with EBI2 antag; EBI2-expressing cells, agonist mode, luminescence, 60 min; 0% vehicle, 100% 7α,25-dihydroxycholesterol control; 2,400 tested, under 10 active; AID 652000; activation, % at 5 µM;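 active means activation of at least 50%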
bGal cs: inhibits E. coli beta-galactosidase, counter-screen for EBI2 antagonists; shares compounds with EBI2 antag; purified beta-galactosidase, luminescent Galacton Star, 15 min; inhibition, % at 5 µM; actives 1% (n = 2,400); AID 652176;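 active means replicate-average signal at least 3 plate SD below neutral wells, shown as high inhibition, flagging enzyme-inhibiting false positives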;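 further: 0% = DMSO wells with enzyme and 100% = wells lacking enzyme; higher means stronger loss of beta-gal luminescence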
Starred values were filed as active, the others as inactive; . = not tested or not shown.

SMILES	Beta2AR agonist	APJ ag	CXCR6 inh	EBI2 antag	APJ antagonist	CCR6 antag	EBI2 antag conf	EBI2 ag	bGal cs
Cc1ccc(C(=O)NNC(=O)CSc2nnc(-c3ccccc3)n2Cc2ccccc2)cc1	-3	-3	6	96*	11	-1	89*	0	4
COCCNC(=O)C1C(=O)Nc2ccccc2C(=O)N1Cc1ccccc1 (configuration not stated)	.	.	.	0	.	.	.	.	.
CCOc1ccc(NC(=O)C2CCN(S(=O)(=O)c3ccc4c(c3)N(C(C)=O)CCO4)CC2)cc1	2	-1	-4	2	20	20	.	.	.
CC1(C(=O)NS(=O)(=O)c2cccc(Cl)c2)CCN1C(=O)c1ccccc1 (configuration not stated)	.	.	-3	-2	.	.	.	.	.
O=C(c1ccc(F)cc1)C1CCN(C(=O)c2ccc(Cl)cc2)CC1	-3	.	-7	83*	.	19	54*	0	-12
c1ccc(Cc2nn3c(COc4ccccc4)nnc3s2)cc1	-8	-3	3	60*	-14	-4	40	1	5
COC(=O)C1CCN(c2nc3ccccc3nc2C(C#N)C(=O)NCCc2ccccc2)CC1 (configuration not stated)	6	-5	10	67*	18	26	14	-2	-11
O=C(CSc1nc2ccc(Nc3nc(N4CCCC4)nc(N4CCCC4)n3)cc2s1)NCc1ccco1	9	3	-2	49*	1	4	18	-1	-10
Cc1cc(Cl)ccc1OCCCC(=O)N1CCN(S(=O)(=O)c2ccccc2)CC1	-2	-3	-3	63*	0	10	36	-1	5
O=C(/C=C/c1cccs1)N1CCC2(CC1)Oc1ccc(Cl)cc1C(=O)C21CC(c2cccnc2)=NO1 (configuration not stated)	-3	13	4	66*	0	19	18	-1	-12
O=C(c1cc(Br)c(Br)s1)N1CCN(C/C=C/c2ccccc2)CC1	4	2	3	65*	4	15	35	0	3
Cc1ccc(CSc2nccc(-c3c(C)nc4ccccn34)n2)cc1	-4	-1	5	14	-5	10	.	.	.
CC1CCc2c(sc(NC(=O)CSc3nc(N)cc(=O)[nH]3)c2C(N)=O)C1 (configuration not stated)	6	-2	6	6	7	4	.	.	.
CC(CNC(=O)CC[C@H]1O[C@@H](n2cnc3c(NC(=O)c4ccccc4)ncnc32)[C@H](O)[C@@H]1O)c1ccccc1 (some centres not stated)	.	.	-4	-6	.	.	.	.	.
CCN1CCN(C(=O)c2cc3cc(F)ccc3[nH]2)CC1	-13	-1	5	55*	8	-2	28	1	2
COc1cccc(-c2sc3ccccc3c2-c2ccc(OCCN3CCCC3)cc2)c1	20	0	-12	-24	-12	30	.	.	.
COc1ccc2[nH]c(=O)cc(C(=O)O)c2c1	-2	0	0	-7	-4	6	.	.	.
Cc1ccc(C2CCN(C(=O)Nc3ccccc3)C2)cc1 (configuration not stated)	3	-2	0	60*	4	3	47	-1	7
N#Cc1ccc(OCC(O)CN2CCN(C(c3ccccc3)c3ccccc3)CC2)cc1 (configuration not stated)	14	-1	4	89*	2	10	59*	-1	-11
COc1ccccc1CNc1cc(CSc2ccc(Cl)cc2)nc(C)n1	-3	-3	14	49*	-11	-1	32	1	-1
O=C(NC1CCCN(C2Cc3ccccc3C2)C1)c1ccc(F)cc1Cl (configuration not stated)	-1	2	5	-13	-12	10	.	.	.
Cc1ccc(Nc2cc(C)nn2-c2nc(C)cc(C)n2)cc1	-3	-1	12	22	11	-3	.	.	.
COc1ccc(OC)c(-n2c(-c3ccc(O)cc3O)n[nH]c2=S)c1	5	2	5	3	-5	5	.	.	.
CCN(CC)C(=O)CSc1nc2c(sc(=S)n2-c2ccccc2)c(=O)n1Cc1ccco1	0	-3	14	57*	5	27	37	0	8
O=C(c1ccc(-n2cccn2)cc1)N1CCN(c2ncccc2C(F)(F)F)CC1	-13	0	-3	87*	-2	16	80*	0	7
SMILES	Beta2AR agonist	APJ ag	CXCR6 inh	EBI2 antag	APJ antagonist	CCR6 antag	EBI2 antag conf	EBI2 ag	bGal cs
Cc1nc(SCc2nc3ccc(Br)cc3[nH]2)c2oc3ccccc3c2n1	-4	-1	12	2	-6	3	.	.	.
CC(CN1CCCC1)OC(=O)c1ccc(Cl)cc1Cl (configuration not stated)	7	-1	-8	1	11	12	.	.	.
COc1ccc(CNC(=O)c2cc(=O)c3cc(C)c(C)cc3o2)cc1	4	-5	-5	56*	-5	2	38	1	5
Cc1cccc(C)c1-n1nnnc1C(C1CC1)N1CCN(C/C=C/c2ccccc2)CC1 (configuration not stated)	.	.	11	44*	.	.	18	-1	0
Cc1nc(N2CCCCC2)c2c(C)c(C(=O)Nc3cccc(C(F)(F)F)c3)sc2n1	1	4	-12	53*	-1	-33	25	2	6
CCCCNC(=O)C(NC(=O)c1cccs1)C(=O)c1ccccc1 (configuration not stated)	.	.	.	-1	.	.	.	.	.
O=C1C(=NO)CCc2ccccc21	12	.	-5	-38	.	18	.	.	.
O=C(COC(=O)/C=C/c1cccs1)NC(=O)Cc1ccccc1	-1	-2	-7	-7	7	-5	.	.	.
COc1ccc(NC(=O)CC2CC3CCC2C3)cc1S(=O)(=O)N1CCOCC1 (configuration not stated)	-7	-4	6	6	-4	2	.	.	.
O=C(c1ccccc1)c1sc(Nc2ccc3c(c2)OCO3)nc1-c1ccccc1	.	.	13	50*	.	.	47	0	9
Cc1ccc(Nc2ccc(C(=O)NCCc3ccccc3)cn2)cc1	-4	-2	-4	83*	9	7	58*	-1	-9
